Source: ChEMBL document CHEMBL4130442, “Design, synthesis and structure-activity relationship studies of a focused library of pyrimidine moiety with anti-proliferative and anti-metastasis activities in triple negative breast cancer” (Eur J Med Chem, 2017)

Assays:
[1] = target: T1, Platelet-derived growth factor receptor beta (Homo sapiens, UniProt P09619); test: Inhibition of PDGFRbeta in human MDA-MB-231 cells assessed as Akt Ser473 phosphorylation level at 10 uM incubated for 24 hrs by Western blot relative to untreated control; assay type: cell-based
Method in brief: (§1)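 Cells were treated 24 h at several concentrations. Pooled adherent and floating cells were lysed in Hepes 50 mM pH 7.4 / 1% Triton X-100 buffer with vanadate, NaF, EDTA, PMSF, aprotinin and leupeptin. Equal protein was run on 10-15% SDS-PAGE and blotted to PVDF. PDGFR-β-AKT-ULK1 pathway phospho-proteins were probed and detected by ECL, with β-actin as loading control.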

MDA-MB-231 [2] = test: Effect on total Ras protein level in human MDA-MB-231 cells at 2.5 uM incubated for 24 hrs in presence of PDGFRbeta siRNA by Western blot relative to untreated control; assay type: cell-based; conditions: mda-mb-231, 24 h
MDA-MB-231 [3] = test: Effect on total Akt protein level in human MDA-MB-231 cells at 10 uM incubated for 24 hrs by Western blot relative to untreated control; assay type: ADME, cell-based; conditions: mda-mb-231, 24 h
Method in brief: (§2)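 MDA-MB-231 cells were exposed for 24 h. Adherent and floating cells were pooled and lysed for 1 h at 4 °C in 50 mM Hepes pH 7.4 with 1% Triton X-100, orthovanadate, NaF, EDTA, PMSF, aprotinin and leupeptin. After 12,000 rpm clearing, equal protein was run on 10-15% SDS-PAGE and blotted to PVDF. Detection used HRP-ECL, with β-actin as loading control and densitometric quantification.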

MDA-MB-231 [4] = test: Antiproliferative activity against human MDA-MB-231 cells incubated for 24 hrs by MTT assay; assay type: functional, cell-based; conditions: MDA-MB-231, 24 h
Method in brief: (§3)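 MDA-MB-231 cells grown in DMEM with 10% FBS under 5% CO2 were seeded at 5×10^4 cells/ml. After 24 h, a concentration series was added for 24, 48 or 72 h and viability was read by MTT. IC50 is mean ± SD of triplicates.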

MDA-MB-231 [5] = test: Effect on total mTOR protein level in human MDA-MB-231 cells at 10 uM incubated for 24 hrs by Western blot relative to untreated control; assay type: ADME, cell-based; conditions: mda-mb-231, 24 h; method in brief: as §2
[6] = target: T1, Platelet-derived growth factor receptor beta; test: Inhibition of PDGFRbeta in human MDA-MB-231 cells assessed as PDGFRbeta Tyr740 phosphorylation level at 10 uM incubated for 24 hrs by Western blot relative to untreated control; assay type: cell-based; method in brief: as §1
MDA-MB-231 [7] = test: Effect on total c-Raf protein level in human MDA-MB-231 cells at 10 uM incubated for 24 hrs in presence of PDGFRbeta siRNA by Western blot relative to untreated control; assay type: cell-based; conditions: mda-mb-231, 24 h
MDA-MB-231 [8] = test: Effect on total PDGFRbeta protein level in human MDA-MB-231 cells at 2.5 uM incubated for 24 hrs by Western blot relative to untreated control; assay type: ADME, cell-based; conditions: mda-mb-231, 24 h; method in brief: as §2
[9] = target: T1, Platelet-derived growth factor receptor beta; test: Inhibition of PDGFRbeta in human MDA-MB-231 cells assessed as ULK Ser555 phosphorylation level at 2.5 uM incubated for 24 hrs in presence of PDGFRbeta siRNA by Western blot relative to untreated control; assay type: cell-based
Method in brief: (§4)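 Cells were transfected with control or PDGFR-β siRNA, then treated with 2.5 μM compound for 24 h. PDGFR-β-AKT-ULK1 pathway phospho-proteins were assessed by western blot: lysis in Hepes pH 7.4 / Triton buffer, 10-15% SDS-PAGE, PVDF, ECL detection, β-actin as loading control.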

MDA-MB-231 [10] = test: Induction of autophagy in human MDA-MB-231 cells assessed as change in p62 protein level at 5 uM incubated for 24 hrs by Western blot method relative to untreated control; assay type: functional
Method in brief: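 Cells grown in DMEM with 10% FBS under 5% CO2 and treated 24 h across a range of concentrations. Adherent and floating cells were pooled and lysed in Hepes 50 mM pH 7.4 / 1% Triton X-100 buffer with phosphatase and protease inhibitors, 4 °C for 1 h. Equal protein was run on 10-15% SDS-PAGE, blotted to PVDF, probed with Beclin-1, p62 and LC3 antibodies and detected by ECL.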

[11] = target: T1, Platelet-derived growth factor receptor beta; test: Inhibition of PDGFRbeta in human MDA-MB-231 cells assessed as ULK Ser317 phosphorylation level at 2.5 uM incubated for 24 hrs in presence of control siRNA by Western blot relative to untreated control; assay type: cell-based; method in brief: as §4
MDA-MB-231 [12] = test: Induction of autophagy in human MDA-MB-231 cells assessed as change in Beclin-1 protein level at 2.5 uM incubated for 24 hrs by Western blot method relative to untreated control; assay type: functional; method in brief: as §2
MDA-MB-231 [13] = test: Effect on total PDGFRbeta protein level in human MDA-MB-231 cells at 5 uM incubated for 24 hrs by Western blot relative to untreated control; assay type: ADME, cell-based; conditions: mda-mb-231, 24 h; method in brief: as §2
MDA-MB-231 [14] = test: Induction of autophagy in human MDA-MB-231 cells assessed as change in Beclin-1 protein level at 2.5 uM incubated for 24 hrs in presence of control siRNA by Western blot method relative to untreated control; assay type: functional; method in brief: as §2
MDA-MB-231 [15] = test: Induction of autophagy in human MDA-MB-231 cells assessed as change in Beclin-1 protein level at 10 uM incubated for 24 hrs by Western blot method relative to untreated control; assay type: functional; method in brief: as §2
[16] = target: T1, Platelet-derived growth factor receptor beta; test: Inhibition of PDGFRbeta in human MDA-MB-231 cells assessed as Akt Ser473 phosphorylation level at 5 uM incubated for 24 hrs by Western blot relative to untreated control; assay type: cell-based; method in brief: as §1
[17] = target: T1, Platelet-derived growth factor receptor beta; test: Inhibition of PDGFRbeta in human MDA-MB-231 cells assessed as ULK Ser317 phosphorylation level at 10 uM incubated for 24 hrs by Western blot relative to untreated control; assay type: cell-based; method in brief: as §1
MDA-MB-231 [18] = test: Effect on total PDGFRbeta protein level in human MDA-MB-231 cells at 2.5 uM incubated for 24 hrs in presence of control siRNA by Western blot relative to untreated control; assay type: ADME, cell-based; conditions: mda-mb-231, 24 h; method in brief: as §2
[19] = target: T1, Platelet-derived growth factor receptor beta; test: Inhibition of PDGFRbeta in human MDA-MB-231 cells assessed as mTOR Ser2448 phosphorylation level at 2.5 uM incubated for 24 hrs in presence of PDGFRbeta siRNA by Western blot relative to untreated control; assay type: cell-based; method in brief: as §4
[20] = target: T1, Platelet-derived growth factor receptor beta; test: Inhibition of PDGFRbeta in human MDA-MB-231 cells assessed as ULK Ser317 phosphorylation level at 5 uM incubated for 24 hrs by Western blot relative to untreated control; assay type: cell-based; method in brief: as §1
[21] = target: T1, Platelet-derived growth factor receptor beta; test: Inhibition of PDGFRbeta in human MDA-MB-231 cells assessed as Akt Thr305 phosphorylation level at 10 uM incubated for 24 hrs by Western blot relative to untreated control; assay type: cell-based; method in brief: as §1
MDA-MB-231 [22] = test: Antiproliferative activity against human MDA-MB-231 cells incubated for 72 hrs by MTT assay; assay type: functional, cell-based; conditions: MDA-MB-231, 72 h; method in brief: as §3
MCF7 = test: Antiproliferative activity against human MCF7 cells incubated for 24 hrs by MTT assay; assay type: functional, cell-based; conditions: MCF7, 24 h
[23] = target: T1, Platelet-derived growth factor receptor beta; test: Inhibition of PDGFRbeta in human MDA-MB-231 cells assessed as Akt Thr305 phosphorylation level at 5 uM incubated for 24 hrs by Western blot relative to untreated control; assay type: cell-based; method in brief: as §1
MDA-MB-436 = test: Antiproliferative activity against human MDA-MB-436 cells incubated for 24 hrs by MTT assay; assay type: functional, cell-based; conditions: MDA-MB-436, 24 h
MDA-MB-231 [24] = test: Induction of apoptosis in human MDA-MB-231 cells assessed as change in cleaved PARP protein level at 2.5 uM incubated for 24 hrs by Western blot method relative to untreated control; assay type: functional; method in brief: as §2

T1 sequence (P09619 whole entry): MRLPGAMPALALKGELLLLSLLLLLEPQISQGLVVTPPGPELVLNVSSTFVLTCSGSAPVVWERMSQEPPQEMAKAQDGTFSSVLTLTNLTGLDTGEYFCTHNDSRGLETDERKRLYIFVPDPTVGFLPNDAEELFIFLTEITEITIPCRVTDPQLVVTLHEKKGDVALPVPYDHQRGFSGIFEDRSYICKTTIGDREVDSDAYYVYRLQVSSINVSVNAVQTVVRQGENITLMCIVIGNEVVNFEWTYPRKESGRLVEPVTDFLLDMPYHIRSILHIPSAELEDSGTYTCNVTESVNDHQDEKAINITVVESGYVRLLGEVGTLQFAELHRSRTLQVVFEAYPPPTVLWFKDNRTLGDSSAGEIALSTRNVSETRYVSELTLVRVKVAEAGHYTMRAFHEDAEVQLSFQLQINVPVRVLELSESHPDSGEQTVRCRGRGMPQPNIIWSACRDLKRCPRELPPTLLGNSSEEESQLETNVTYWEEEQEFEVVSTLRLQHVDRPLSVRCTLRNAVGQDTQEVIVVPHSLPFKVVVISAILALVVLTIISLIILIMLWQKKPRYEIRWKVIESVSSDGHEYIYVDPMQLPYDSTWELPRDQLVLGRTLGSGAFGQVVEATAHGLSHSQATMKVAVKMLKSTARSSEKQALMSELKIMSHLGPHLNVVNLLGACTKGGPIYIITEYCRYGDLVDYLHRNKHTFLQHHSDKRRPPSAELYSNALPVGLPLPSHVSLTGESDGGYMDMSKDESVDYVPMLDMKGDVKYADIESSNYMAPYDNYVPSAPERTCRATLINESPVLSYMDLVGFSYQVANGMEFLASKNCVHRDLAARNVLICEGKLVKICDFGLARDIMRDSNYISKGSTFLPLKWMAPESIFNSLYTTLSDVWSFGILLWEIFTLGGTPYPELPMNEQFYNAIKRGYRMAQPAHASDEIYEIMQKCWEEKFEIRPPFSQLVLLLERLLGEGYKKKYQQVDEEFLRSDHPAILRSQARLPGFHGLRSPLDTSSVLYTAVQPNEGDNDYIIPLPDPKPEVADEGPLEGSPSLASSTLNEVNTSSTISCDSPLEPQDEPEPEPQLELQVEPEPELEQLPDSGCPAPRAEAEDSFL

COc1cccc(Nc2cc(N3CCN(C(=O)Nc4ccc(C(F)(F)F)cc4)CC3)ncn2)c1
fold change (FC) [1]: 0.18 | fold change (FC) (MDA-MB-231 [2]): 1.2 | fold change (FC) (MDA-MB-231 [3]): 0.76 | IC50 (MDA-MB-231 [4]): 730 to 750 nM | fold change (FC) (MDA-MB-231 [5]): 0.45 | fold change (FC) [6]: 0.61 | fold change (FC) (MDA-MB-231 [7]): 1.23 | fold change (FC) (MDA-MB-231 [8]): 1.8 | fold change (FC) [9]: 3.69 | fold change (FC) (MDA-MB-231 [10]): 0.43 | fold change (FC) [11]: 3.21 | fold change (FC) (MDA-MB-231 [12]): 2.3 | fold change (FC) (MDA-MB-231 [13]): 1.1 | fold change (FC) (MDA-MB-231 [14]): 3.54 | fold change (FC) (MDA-MB-231 [15]): 3.2 | fold change (FC) [16]: 0.23 | fold change (FC) [17]: 3.2 | fold change (FC) (MDA-MB-231 [18]): 0.05 | fold change (FC) [19]: 0.16 | fold change (FC) [20]: 2.1 | fold change (FC) [21]: 0.12 | IC50 (MDA-MB-231 [22]): 630 nM | IC50 (MCF7): 2160 nM | fold change (FC) [23]: 0.75 | IC50 (MDA-MB-436): 2360 nM | fold change (FC) (MDA-MB-231 [24]): 0.89
